Several values for one entry are separate records, joined by “and”; a condition that tells them apart may be missing. Identical values can stand only once.
Tested on: HEK-293T
Experiment: Multiplex assay against HEK293T
Type: toxicity, cell-based
Conditions: human
Procedure, shortened: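 Cells stained live at seeding with Hoechst33342, BioTracker Green Microtubule Cytoskeleton Dye, MitoTracker Red and Annexin V Alexa Fluor 680 were imaged on a CQ1 microscope at 37°C and 5% CO2 after compound addition. Their classification by CellPathfinder machine-learning gating ran from Hoechst high-intensity objects versus normal cells, to healthy, pyknosed or fragmented nuclei among normal cells, to mitotic or apoptotic among pyknosed cells. Tubulin, mitochondrial-mass and membrane-permeability phenotypes are per cents of healthy-nucleus cells.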

[1] = 12 h, 1 µM, compound concentration 1 uM
[2] = 12 h, 10 µM, compound concentration 10 uM
[3] = 24 h, 1 µM, compound concentration 1 uM
[4] = 24 h, 10 µM, compound concentration 10 uM
[5] = 48 h, 1 µM, compound concentration 1 uM
[6] = 48 h, 10 µM, compound concentration 10 uM

With Cl.NCCc1ccc(O)c(O)c1 [DOPAMINE HYDROCHLORIDE] the “Population Apoptotic (%)” value [1] was 31% and 54%, the “Population Fragmented Nuclei (%)” value [1] was 6% and 7% and the “Population Healthy Nuclei (%)” value [1] was 77% and 78%. For the same molecule, the “Population Hoechst High Intensity Objects (%)” value [1] was 10% and 6%, the “Population Membrane Permeable-Phenotype (%)” value [1] was 0% and the “Population Mitochondria Different-Phenotype (%)” value [1] was 54% and 58%. For the same molecule, the “Population Mitotic Cells (%)” value [1] was 68% and 46%, the “Population Normal (%)” value [1] was 89% and 93% and the “Population Pyknosed Nuclei (%)” value [1] was 16% and 14%. For the same molecule, the “Population Tubulin-Different-Phenotype (%)” value [1] was 36% and 18%, the “Total Cell Count” value [1] was 324 and 372 and the “Population Apoptotic (%)” value [2] was 46% and 37%. For the same molecule, the “Population Fragmented Nuclei (%)” value [2] was 5%, the “Population Healthy Nuclei (%)” value [2] was 77% and 83% and the “Population Hoechst High Intensity Objects (%)” value [2] was 6% and 5%. For the same molecule, the “Population Membrane Permeable-Phenotype (%)” value [2] was 0%, the “Population Mitochondria Different-Phenotype (%)” value [2] was 57% and 51% and the “Population Mitotic Cells (%)” value [2] was 53% and 62%. For the same molecule, the “Population Normal (%)” value [2] was 93% and 94%, the “Population Pyknosed Nuclei (%)” value [2] was 17% and 11% and the “Population Tubulin-Different-Phenotype (%)” value [2] was 43% and 23%. The “Total Cell Count” value [2] was 344 and 413, the “Population Apoptotic (%)” value [3] was 44% and 20% and the “Population Fragmented Nuclei (%)” value [3] was 9% and 8%. For the same molecule, the “Population Healthy Nuclei (%)” value [3] was 76% and 85%, the “Population Hoechst High Intensity Objects (%)” value [3] was 4% and 5% and the “Population Membrane Permeable-Phenotype (%)” value [3] was 1% and 0%. For the same molecule, the “Population Mitochondria Different-Phenotype (%)” value [3] was 40% and 46%, the “Population Mitotic Cells (%)” value [3] was 55% and 79% and the “Population Normal (%)” value [3] was 95% and 94%. The “Population Pyknosed Nuclei (%)” value [3] was 13% and 5%, the “Population Tubulin-Different-Phenotype (%)” value [3] was 19% and 11% and the “Total Cell Count” value [3] was 451 and 478. For the same molecule, the “Population Apoptotic (%)” value [4] was 39% and 38%, the “Population Fragmented Nuclei (%)” value [4] was 7% and 9% and the “Population Healthy Nuclei (%)” value [4] was 79% and 83%. The “Population Hoechst High Intensity Objects (%)” value [4] was 5%, the “Population Membrane Permeable-Phenotype (%)” value [4] was 0% and the “Population Mitochondria Different-Phenotype (%)” value [4] was 36% and 40%. The “Population Mitotic Cells (%)” value [4] was 60% and 61%, the “Population Normal (%)” value [4] was 94% and the “Population Pyknosed Nuclei (%)” value [4] was 12% and 7%. For the same molecule, the “Population Tubulin-Different-Phenotype (%)” value [4] was 23% and 15%, the “Total Cell Count” value [4] was 393 and 533 and the “Population Apoptotic (%)” value [5] was 19% and 23%. The “Population Fragmented Nuclei (%)” value [5] was 14% and 10%, the “Population Healthy Nuclei (%)” value [5] was 78% and 81% and the “Population Hoechst High Intensity Objects (%)” value [5] was 4%. For the same molecule, the “Population Membrane Permeable-Phenotype (%)” value [5] was 1% and 0%, the “Population Mitochondria Different-Phenotype (%)” value [5] was 23% and 20% and the “Population Mitotic Cells (%)” value [5] was 80% and 76%. The “Population Normal (%)” value [5] was 95%, the “Population Pyknosed Nuclei (%)” value [5] was 7% and the “Population Tubulin-Different-Phenotype (%)” value [5] was 14% and 7%. For the same molecule, the “Total Cell Count” value [5] was 785 and 638, the “Population Apoptotic (%)” value [6] was 30% and 17% and the “Population Fragmented Nuclei (%)” value [6] was 14% and 12%. For the same molecule, the “Population Healthy Nuclei (%)” value [6] was 79% and 83%, the “Population Hoechst High Intensity Objects (%)” value [6] was 3% and 1% and the “Population Membrane Permeable-Phenotype (%)” value [6] was 0%. The “Population Mitochondria Different-Phenotype (%)” value [6] was 24% and 17%, the “Population Mitotic Cells (%)” value [6] was 70% and 82% and the “Population Normal (%)” value [6] was 96% and 98%. For the same molecule, the “Population Pyknosed Nuclei (%)” value [6] was 6% and 4%, the “Population Tubulin-Different-Phenotype (%)” value [6] was 13% and 7% and the “Total Cell Count” value [6] was 660 and 859.

In the case of CN[C@@H](C)C(=O)N[C@H](C(=O)N1CCC[C@H]1C(=O)Nc1snnc1-c1ccccc1)C1CCCCC1 [GDC-0152], the “Population Apoptotic (%)” value [1] is reported as 31% and 60%, the “Population Fragmented Nuclei (%)” value [1] is reported as 5% and the “Population Healthy Nuclei (%)” value [1] is reported as 78% and 79%. The “Population Hoechst High Intensity Objects (%)” value [1] was 5% and 7%, the “Population Membrane Permeable-Phenotype (%)” value [1] was 0% and the “Population Mitochondria Different-Phenotype (%)” value [1] was 41% and 62%. The “Population Mitotic Cells (%)” value [1] was 68% and 39%, the “Population Normal (%)” value [1] was 94% and 92% and the “Population Pyknosed Nuclei (%)” value [1] was 15% and 14%. The “Population Tubulin-Different-Phenotype (%)” value [1] was 35% and 26%, the “Total Cell Count” value [1] was 444 and 314 and the “Population Apoptotic (%)” value [2] was 50% and 72%. The “Population Fragmented Nuclei (%)” value [2] was 6% and 7%, the “Population Healthy Nuclei (%)” value [2] was 73% and the “Population Hoechst High Intensity Objects (%)” value [2] was 13% and 20%. For the same molecule, the “Population Membrane Permeable-Phenotype (%)” value [2] was 0%, the “Population Mitochondria Different-Phenotype (%)” value [2] was 78% and 89% and the “Population Mitotic Cells (%)” value [2] was 49% and 28%. The “Population Normal (%)” value [2] was 86% and 80%, the “Population Pyknosed Nuclei (%)” value [2] was 20% and 18% and the “Population Tubulin-Different-Phenotype (%)” value [2] was 78% and 72%. For the same molecule, the “Total Cell Count” value [2] was 362 and 330, the “Population Apoptotic (%)” value [3] was 30% and 38% and the “Population Fragmented Nuclei (%)” value [3] was 8% and 5%. The “Population Healthy Nuclei (%)” value [3] was 80% and 82%, the “Population Hoechst High Intensity Objects (%)” value [3] was 4% and 6% and the “Population Membrane Permeable-Phenotype (%)” value [3] was 1% and 0%. For the same molecule, the “Population Mitochondria Different-Phenotype (%)” value [3] was 28% and 53%, the “Population Mitotic Cells (%)” value [3] was 69% and 61% and the “Population Normal (%)” value [3] was 95% and 93%. The “Population Pyknosed Nuclei (%)” value [3] was 10% and 12%, the “Population Tubulin-Different-Phenotype (%)” value [3] was 23% and 22% and the “Total Cell Count” value [3] was 601 and 387. For the same molecule, the “Population Apoptotic (%)” value [4] was 45% and 60%, the “Population Fragmented Nuclei (%)” value [4] was 10% and 12% and the “Population Healthy Nuclei (%)” value [4] was 71% and 68%. For the same molecule, the “Population Hoechst High Intensity Objects (%)” value [4] was 7% and 21%, the “Population Membrane Permeable-Phenotype (%)” value [4] was 0% and the “Population Mitochondria Different-Phenotype (%)” value [4] was 74% and 80%. For the same molecule, the “Population Mitotic Cells (%)” value [4] was 54% and 40%, the “Population Normal (%)” value [4] was 92% and 78% and the “Population Pyknosed Nuclei (%)” value [4] was 17% and 19%. The “Population Tubulin-Different-Phenotype (%)” value [4] was 69% and 58%, the “Total Cell Count” value [4] was 454 and 400 and the “Population Apoptotic (%)” value [5] was 31% and 40%. The “Population Fragmented Nuclei (%)” value [5] was 12% and 10%, the “Population Healthy Nuclei (%)” value [5] was 78% and 82% and the “Population Hoechst High Intensity Objects (%)” value [5] was 4% and 3%. For the same molecule, the “Population Membrane Permeable-Phenotype (%)” value [5] was 1%, the “Population Mitochondria Different-Phenotype (%)” value [5] was 22% and 29% and the “Population Mitotic Cells (%)” value [5] was 68% and 60%. The “Population Normal (%)” value [5] was 95% and 96%, the “Population Pyknosed Nuclei (%)” value [5] was 9% and 6% and the “Population Tubulin-Different-Phenotype (%)” value [5] was 16%. For the same molecule, the “Total Cell Count” value [5] was 928 and 603, the “Population Apoptotic (%)” value [6] was 47% and 60% and the “Population Fragmented Nuclei (%)” value [6] was 12%. For the same molecule, the “Population Healthy Nuclei (%)” value [6] was 73% and 70%, the “Population Hoechst High Intensity Objects (%)” value [6] was 16% and 21% and the “Population Membrane Permeable-Phenotype (%)” value [6] was 0%. For the same molecule, the “Population Mitochondria Different-Phenotype (%)” value [6] was 74% and 76%, the “Population Mitotic Cells (%)” value [6] was 52% and 39% and the “Population Normal (%)” value [6] was 83% and 78%. For the same molecule, the “Population Pyknosed Nuclei (%)” value [6] was 13% and 17%, the “Population Tubulin-Different-Phenotype (%)” value [6] was 55% and 52% and the “Total Cell Count” value [6] was 538 and 417.

— ChEMBL document CHEMBL5724801, “EUbOPEN Chemogenomics Library - Multiplex” (2024)
